These results are taken from publication PMC8650835 (International Journal of Nanomedicine, 2021).

In brackets after ≈: the same amount, converted by molar mass.

Series [1] in a line: Aqueous solubility in PBS. In kind it is physicochemical. The following applies: pH = 7.4.
The conditions of series [2]: in PBS; cited from earlier work.
The conditions of series [3]: free CPT; cited from earlier work.
Series [4] is described as follows: In vivo safety: body weight, H&E histology, blood biochemistry. Further details: species or system BALB/c nude mice. The following applies: 10 mg·kg^−1 i.v. In short, it runs like this:
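MCF-7 xenografts in BALB/c nude mice: 1×10^6 cells s.c. (alar region), randomised at 100–200 mm3 (n = 6/group). Untreated normal group also included. Body weight recorded every 2 days for 16 days. Day 16: serum ALT, AST, BUN, CRE measured; organs formalin-fixed, paraffin-embedded and H&E-stained.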

The term aqueous solubility denotes how much of the substance goes into solution per volume. The low end stands for little dissolved substance, the high end for much dissolved substance. Compound `CC[C@@]1(O)C(=O)OCc2c1cc1n(c2=O)Cc2cc3ccccc3nc2-1` [CPT, camptothecin] had an aqueous solubility in series [1] of 3 µg/mL (≈ 8.61 µM). Moreover, in series [2], the “CPT lactone form remained at equilibrium” value is 17% and the “half-life of lactone ring hydrolysis” value is reported as 24 min. Also, the “blood circulation half-life (t1/2)” value in series [3] is 9.9 ± 8.04 min.

Regarding `CCc1c2c(nc3ccc(OC(=O)N4CCC(N5CCCCC5)CC4)cc13)-c1cc3c(c(=O)n1C2)COC(=O)[C@]3(O)CC` [IR, irinotecan], the “body weights compared to PBS” value in series [4] (MCF-7 tumor-bearing nude mice, p < 0.05) is reported as “reduced observably”. The “creatinine (CRE) level compared with the normal group” value in series [4] (day 16, p < 0.001, n = 6) is “increased obviously”. For the same compound, the “blood urea nitrogen (BUN) level compared with the normal group” value in series [4] (day 16, p < 0.05, n = 6) is on record as “increased obviously”. Also, in series [4] (characteristic of acute kidney injury), the “H&E staining of kidney” value is given as “obvious interstitial inflammatory cell infiltration”.
